The results in this text go back to ChEMBL document CHEMBL1141162, “Inhibition of carboxylesterases by benzil (diphenylethane-1,2-dione) and heterocyclic analogues is dependent upon the aromaticity of the ring and the flexibility of the dione moiety” (J Med Chem, 2005).

Experiment [1] addresses Acetylcholinesterase (Homo sapiens, UniProt P22303). The experiment in a line: Inhibition of 1 mM acetylthiocholine (AcTCh) binding to human Acetylcholinesterase. An outline of the steps:
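Human acetylcholinesterase from a commercial supplier, assayed with 1 mM acetylthiocholine as substrate.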

Experiment [2] deals with T1, Cocaine esterase (Homo sapiens, UniProt O00748).
T1 sequence (O00748 whole entry): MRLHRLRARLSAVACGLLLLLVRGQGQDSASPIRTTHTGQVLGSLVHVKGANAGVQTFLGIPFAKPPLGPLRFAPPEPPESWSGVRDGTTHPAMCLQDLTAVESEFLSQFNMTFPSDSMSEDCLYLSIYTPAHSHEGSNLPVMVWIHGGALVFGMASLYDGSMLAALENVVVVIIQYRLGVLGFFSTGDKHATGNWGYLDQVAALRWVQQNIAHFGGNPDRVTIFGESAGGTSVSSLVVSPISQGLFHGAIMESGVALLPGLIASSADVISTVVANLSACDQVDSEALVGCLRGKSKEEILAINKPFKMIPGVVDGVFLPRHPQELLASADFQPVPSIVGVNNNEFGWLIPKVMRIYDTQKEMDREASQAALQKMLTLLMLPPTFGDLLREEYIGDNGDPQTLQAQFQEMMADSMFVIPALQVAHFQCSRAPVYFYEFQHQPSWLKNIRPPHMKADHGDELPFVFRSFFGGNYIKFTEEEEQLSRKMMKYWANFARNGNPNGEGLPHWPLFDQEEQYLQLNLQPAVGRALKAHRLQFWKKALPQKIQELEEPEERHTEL
The experiment in a line: Inhibition constant against human intestinal carboxylesterase (hiCE) expressed in Sf21 cells using 3 mM o-NPA.

In experiment [3] the target is T2, Liver carboxylesterase 1 (Homo sapiens, UniProt P23141).
T2 sequence (P23141 whole entry): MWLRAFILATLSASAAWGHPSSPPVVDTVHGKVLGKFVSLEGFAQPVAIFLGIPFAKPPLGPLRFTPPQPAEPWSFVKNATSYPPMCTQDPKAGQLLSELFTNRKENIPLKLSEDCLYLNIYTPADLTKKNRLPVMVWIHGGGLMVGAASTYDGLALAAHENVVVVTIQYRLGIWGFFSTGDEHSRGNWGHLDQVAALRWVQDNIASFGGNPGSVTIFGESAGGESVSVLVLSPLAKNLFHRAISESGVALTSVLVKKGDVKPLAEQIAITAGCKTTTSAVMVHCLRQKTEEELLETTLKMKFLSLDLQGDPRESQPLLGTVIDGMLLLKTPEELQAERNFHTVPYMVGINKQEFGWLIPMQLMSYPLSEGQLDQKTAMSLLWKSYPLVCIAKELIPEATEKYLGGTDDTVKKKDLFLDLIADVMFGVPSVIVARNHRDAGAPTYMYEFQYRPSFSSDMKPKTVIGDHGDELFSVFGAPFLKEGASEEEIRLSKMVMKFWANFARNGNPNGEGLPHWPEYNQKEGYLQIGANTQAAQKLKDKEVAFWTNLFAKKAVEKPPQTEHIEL
The experiment in a line: Inhibition constant against human liver carboxylesterase (hCE1) expressed in Sf21 cells using 3 mM o-NPA. Format: cell-based, Oryctolagus cuniculus.

A short description of experiment [4]: Inhibition constant against rabbit liver carboxylesterase (rCE) expressed in Sf21 cells using 3 mM o-NPA. Further details: species or system Oryctolagus cuniculus.

Values joined by “and” are separate entries in the source; they are usually repeats but may differ in a detail not shown here. Identical values can stand only once.

Sequence of Acetylcholinesterase (P22303 whole entry): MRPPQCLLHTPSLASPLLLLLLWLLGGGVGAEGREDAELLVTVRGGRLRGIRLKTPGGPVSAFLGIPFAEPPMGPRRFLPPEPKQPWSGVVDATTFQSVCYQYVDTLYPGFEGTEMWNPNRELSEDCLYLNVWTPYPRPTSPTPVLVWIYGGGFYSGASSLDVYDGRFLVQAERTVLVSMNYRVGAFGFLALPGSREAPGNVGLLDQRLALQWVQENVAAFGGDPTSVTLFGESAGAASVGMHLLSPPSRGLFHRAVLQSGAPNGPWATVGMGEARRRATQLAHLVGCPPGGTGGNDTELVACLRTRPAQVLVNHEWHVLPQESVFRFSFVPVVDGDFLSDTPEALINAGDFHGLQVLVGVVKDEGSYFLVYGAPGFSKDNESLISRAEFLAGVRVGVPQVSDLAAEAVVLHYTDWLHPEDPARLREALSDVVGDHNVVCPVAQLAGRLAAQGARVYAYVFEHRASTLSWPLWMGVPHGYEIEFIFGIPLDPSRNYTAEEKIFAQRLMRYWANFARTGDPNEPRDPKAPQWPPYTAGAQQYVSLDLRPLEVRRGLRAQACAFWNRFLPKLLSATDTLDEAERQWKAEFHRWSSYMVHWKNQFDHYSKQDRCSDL

Take `O=C(c1ccco1)C(O)c1ccco1` (stereo not drawn): the inhibitory constant (Ki) in experiment [1], in experiment [2], in experiment [3] and in experiment [3] (sf21) was greater than 100000 nM throughout.

With `O=C(C(=O)c1ccco1)c1ccco1`, the Ki (usually a dissociation constant, usually derived from enzyme kinetics or from competition with a known ligand) in experiment [1] is greater than 100000 nM; in experiment [2], 8000 nM; in experiment [3] it was 1170 nM and 8480 nM.

`O=C(C(=O)c1cc(Br)cs1)c1cc(Br)cs1`: the Ki in experiment [1] was greater than 100000 nM; in experiment [2], 57.3 nM.

Take `O=C(C(=O)c1cccs1)c1cccs1`: the Ki in experiment [1] is greater than 100000 nM; in experiment [2], 1040 nM; in experiment [3] it was 212 nM and 874 nM.

For the molecule `O=C(C(=O)c1ccccn1)c1ccccn1`, the Ki is greater than 100000 nM in experiment [1]; 126 nM and 484 nM in experiment [3].

`O=C(C(=O)c1ccc(Br)s1)c1ccc(Br)s1` came in with a Ki in experiment [1] greater than 100000 nM.

With `O=C(C(=O)c1ccsc1)c1ccsc1`, the inhibition constant (Ki) was greater than 100000 nM in experiment [1]; 6540 nM in experiment [2]; 365 nM and 2410 nM in experiment [3].

With `O=C(c1cccs1)C(O)c1cccs1` (stereo not drawn), the inhibition constant Ki in experiment [1] was greater than 100000 nM; in experiment [2], 5610 nM; in experiment [3], 1660 nM and 4540 nM.

Regarding `O=C(C(=O)c1ccc2ccccc2c1)c1ccc2ccccc2c1`, the inhibition constant (Ki) in experiment [4] was determined as 1.04 nM; in experiment [3], 255 nM.
